From PubChem
Diaph act CS: compounds boosting diaphorase resazurin reduction – biochemical, uHTS, resorufin fluorescence, counter-screen for diaphorase-coupled primary assays, primary screen; Diaphorase/resazurin coupled assay, 16 min; active compounds read high; 1 = vehicle wells, 0 = NADH-free wells; 0.005% of 190,000 active; AID 1229, 2008; activation factor at 20 µM;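 active = diaphorase activity raised at least twofold by the compound at 20 µM; inactive = activation factor below 2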
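Assay system: bacterial diaphorase enzyme (C. kluyveri) / Input: enzyme 0.07 U/mL final / Medium: 50 mM HEPES pH 7.4 with 4.542 mM MgCl2, 0.005% Tween 20 / Doses: single compound dose of 20 µM, 1% DMSO final / Incubation: 16 min enzyme reaction, ambient temperature / Signal: fluorescence, excitation 544 nm and emission 590 nm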
Redox H2O2 prof: compounds producing H2O2 with reducing agent – biochemical, NIH compound library profiling, artefact control for MLSCN library redox annotation, primary screen. 0.03% of 200,000 active. DTT-dependent redox cycling H2O2, phenol red/HRP absorbance; 100% = 100 µM peroxide control, 0% = buffer. activation, % at 10 µM. AID 878, 2007;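 active = activation of at least 50% relative to the plate's high and low controls in the primary single-dose screen; inactive = activation below 50%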;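 also: compound incubated with DTT at 0.8 mM final as the reducing agent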
Diaphorase inh: diaphorase inhibitors and chemical oxidizers, primary screen, counter-screen for diaphorase-coupled primary assays, biochemical, uHTS, resorufin fluorescence; diaphorase resazurin-to-resorufin fluorescence, NADH, 16 min; bacterial (C. kluyveri) enzyme, not human; inhibition, % at 20 µM; 0.69% of 190,000 active;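 active = primary screen inhibition at 20 µM above a set limit, cut at about 50% in these data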
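Test system: diaphorase enzyme from Clostridium kluyveri; amount: diaphorase at 0.14 U/mL in enzyme working solution; detection: fluorescence of resorufin formed from resazurin, Ex 544/Em 590 nm; times: reaction incubation of 16 min at room temperature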
G6PDH counter: L. mesenteroides G6PDH inhibitors, counter-screen for G6PDH-coupled screening assays, biochemical, Leuconostoc mesenteroides enzyme; 0.12% of 200,000 active; glucose-6-phosphate dehydrogenase [Leuconostoc mesenteroides]; inhibition, % at 5 µM; Purified L. mesenteroides G6PDH, diaphorase/resazurin coupled fluorescence, 45 min; AID 1020, 2008
L major viab: Leishmania major promastigote growth inhibition, primary screen; Leishmania major promastigotes, resazurin fluorescence viability; inhibition, % at 10 µM; 9% of 200,000 active; AID 1063, 2008;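 also: promastigotes grown with compound for 44 hours at 28 °C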
PfGluPho inh: PfG6PD enzyme inhibitors, primary screen, biochemical, fluorescence intensity, uHTS; PfGluPho enzyme, NADPH resazurin-diaphorase fluorescence; 0.78% of 350,000 active; AID 504690, 2011; glucose-6-phosphate dehydrogenase-6-phosphogluconolactonase (Plasmodium falciparum 3D7); inhibition, % at 20 µM;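 active = inhibition reaching at least a set limit at 20 µM in the primary screen, cut at about 59% in these data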
Large screens that a line does not name were inactive. Shown is part of a subset that was picked to be rich in hits. Rule as the data show it, unless noted: active = inhibition above about 50%; inactive = the rest.

O=C(Cn1c(=O)oc2cc(S(=O)(=O)N3CCc4ccccc43)ccc21)NC1CCCC1	L major viab 98.5
COc1ccc(NC(=O)CSc2nnc(-c3cccnc3)s2)cc1	none (no result: Diaph act CS, Redox H2O2 prof, Diaphorase inh, G6PDH counter, L major viab)
COc1ccc(C(C[N+](=O)[O-])c2c(C)[nH]c3ccccc23)cc1OC (stereo not drawn)	none
O=C(NCCc1c[nH]c2ccccc12)/C(=C\c1ccco1)NC(=O)c1ccco1	L major viab 55.5
O=C(NCCCn1cccn1)c1cc(COc2ccccc2)on1	none (no result: Diaph act CS, Redox H2O2 prof, Diaphorase inh, G6PDH counter, L major viab)
O=[N+]([O-])c1ccc(/C=C/c2ccc3cccc([N+](=O)[O-])c3n2)cc1	L major viab 51
Cc1cccc(N2CC(C(=O)NCc3ccco3)CC2=O)c1C (stereo not drawn)	none (no result: Diaph act CS, Redox H2O2 prof, Diaphorase inh, G6PDH counter, L major viab)
Cc1ccc(S(=O)(=O)NCC(C)n2nc(C)cc2C)cc1 (stereo not drawn)	none (no result: Diaph act CS, Redox H2O2 prof, Diaphorase inh, G6PDH counter, L major viab)
Cc1ccc(S(=O)(=O)n2cc(-c3ccccc3)c(N)n2)cc1	none
N#Cc1cccc(CN2CCC(=O)N([C@H](CO)Cc3ccccc3)CC2)c1	none (no result: Diaph act CS, Redox H2O2 prof, Diaphorase inh, G6PDH counter, L major viab)
COc1ccc(C(=O)N2CCCC(C(=O)N3CCN(c4ccccc4)CC3)C2)cc1 (stereo not drawn)	none (no result: Diaph act CS, Redox H2O2 prof, Diaphorase inh, G6PDH counter, L major viab)
COc1ccc(N2CCN(C(=O)COC(=O)COc3cccc(C(F)(F)F)c3)CC2)cc1	none (no result: Diaph act CS, Redox H2O2 prof, Diaphorase inh, G6PDH counter, L major viab)
CCN1CCN(c2ncnc3sc4c(c23)CCC(C)C4)CC1 (stereo not drawn)	none (no result: Diaph act CS, Redox H2O2 prof, Diaphorase inh, G6PDH counter, L major viab)
Cc1cc(C)n(-c2nc(Nc3ccccc3C(F)(F)F)nc(-n3nc(C)cc3C)n2)n1	L major viab 100.3
O=C(CN1CCCCCC1)Nc1ccc(Oc2ccccc2)cc1	L major viab 62
COc1ccc(OC)c(C(c2nnnn2C2CCCC2)N2CCN(c3ccccc3F)CC2)c1 (stereo not drawn)	L major viab 99
CSc1ccc(/C=N\Nc2nncn2N)cc1	none (no result: Diaph act CS, Redox H2O2 prof, Diaphorase inh, G6PDH counter, L major viab)
Cc1ccc(Nc2nnc(SCC(=O)Nc3ncc(S(=O)(=O)c4ccc([N+](=O)[O-])cc4)s3)s2)cc1	L major viab 55
COC(=O)C1=C(C(=O)OC)C(c2cc(Br)ccc2O)c2sc(=O)[nH]c2S1 (stereo not drawn)	L major viab 65
NC(=O)COC(=O)CC12CC3CC(CC(Br)(C3)C1)C2	none
Cc1ccc(C)c(S(=O)(=O)NNC(=O)c2sc(NS(=O)(=O)c3ccccc3)nc2C)c1	none (no result: Diaph act CS, Redox H2O2 prof, Diaphorase inh, G6PDH counter, L major viab)
C=CCNCCOCCSc1ccc(Cl)cc1	L major viab 98.9
COC1=C(OC)C(=O)C(CCCCCCCCCCO)=C(C)C1=O	Diaphorase inh 57, G6PDH counter 63 (no result: Redox H2O2 prof, L major viab, PfGluPho inh)
Cc1cccc(Nc2ncnc3ccc(Br)cc23)c1	L major viab 56
COC(=O)C1=C(C)N(C)C(C)=C(C(=O)OC)C1c1ccc(F)c(Br)c1	L major viab 76.5
CCCNC(=O)COC(=O)c1cc2c(=O)n3ccccc3nc2s1	none
COCCNC(=O)/C(C#N)=C/c1cccc(/C=C(\C#N)C(=O)NCCOC)c1	L major viab 99
CCC1CCCCN1C(=O)Nc1cc(Cl)ccc1OC (stereo not drawn)	none
CCCc1[nH]nc2c1C(c1ccc(O)c(OC)c1)C(C#N)=C(N)O2 (stereo not drawn)	L major viab 80
COc1ccc(NC(=S)Nn2cnnc2)cc1OC	none
C=CCn1c(O)c2ccc(C(=O)N=NC(=O)c3ccc(F)cc3)cc2c1O	none (no result: Diaph act CS, Redox H2O2 prof, Diaphorase inh, G6PDH counter, L major viab)
CC(C)CC(NC(=O)c1cccc(Cl)c1)C(=O)O (stereo not drawn)	none
O=c1cc(CN2CCN(c3ccccc3)CC2)c2cc(O)c(-c3ccccc3)cc2o1	L major viab 73
CN1CCC(N(C)C(=O)/C=C/c2cn(-c3ccccc3)nc2-c2cccs2)CC1	L major viab 100.7
CCCC(C(=O)NC(C)(C)C)N(C(=O)c1snc(C(N)=O)c1N)c1ccc2c(c1)OCCO2 (stereo not drawn)	L major viab 52
CCOC(=O)c1ccc(NC(=O)CN2CCN(c3ccccc3)CC2)cc1	L major viab 92
